Experimental data collected from several papers.
Protocols differ between the studies behind these lines.
Organism: Mycobacterium tuberculosis
Read-out: microbial growth

NNC(=O)c1ccncc1  MIC (resazurin; H37RV): 0.228 µM
C#CC[N+]1(CC)CCc2c(sc(NC(=O)c3c(F)c(F)c(F)c(F)c3F)c2C(=O)OCC)C1 (centres unmarked)  MIC (CDC1551): 5.8 µM
NNC(=O)c1ccncc1  MIC (resazurin; H37RV; 7 days): 0.05 µg/mL
CCc1cc(=O)c2c(OCC(O)CNC(C)(C)C)c3ccoc3c(OC)c2o1 (centres unmarked)  MIC (resazurin; H37RV; 21 days): 128 µg/mL
CO[C@H]1/C=C/O[C@@]2(C)Oc3c(C)c(O)c4c(O)c(c(/C=N/N5CCN(C)CC5)c(O)c4c3C2=O)NC(=O)/C(C)=C\C=C\[C@H](C)[C@H](O)[C@@H](C)[C@@H](O)[C@@H](C)[C@H](OC(C)=O)[C@@H]1C  MIC (resazurin; H37RV; 5 days): 0.03 µg/mL
CCc1cc(=O)c2c(OCC(O)CN(CC)CC)c3ccoc3c(OC)c2o1 (centres unmarked)  MIC (resazurin; 21 days): 64 µg/mL
NNC(=O)c1ccncc1  MIC (H37RV): 0.62 µM
CC[C@@H](CO)NCCN[C@@H](CC)CO  MIC (resazurin; H37RV): 2.45 µM
CCc1ccc(CCNc2cc(-c3ccccn3)nc3cc(Br)nn23)cc1  MIC (H37RV): 21 µM
NC(=S)NN=Cc1ccc(OC(=O)CN2C(=O)CSC2=O)c(Cl)c1  MIC (resazurin; H37RV): 5.17 µM
FC(F)(F)c1ccc(CCNc2cc(-c3ccccn3)nc3nnc(C4CC4)n23)cc1  MIC (H37RV): 42 µM
CO[C@H]1/C=C/O[C@@]2(C)Oc3c(C)c(O)c4c(O)c(c(/C=N/N5CCN(C)CC5)c(O)c4c3C2=O)NC(=O)/C(C)=C\C=C\[C@H](C)[C@H](O)[C@@H](C)[C@@H](O)[C@@H](C)[C@H](OC(C)=O)[C@@H]1C  MIC (resazurin; 21 days): 64 µg/mL
FC(F)(F)c1ccc(CCNc2cc(-c3ccccn3)nc3nncn23)cc1  MIC (H37RV): 0.53 µM
CCc1cc(=O)c2c(OCC3CO3)c3ccoc3c(OC)c2o1 (centres unmarked)  MIC (resazurin; 21 days): 64 µg/mL
Brc1ccc(CCNc2cc(-c3ccccn3)nc3nncn23)cc1  MIC (H37RV): 1.1 µM
[H]/N=C(/N)N[C@H]1[C@H](O)[C@@H](O)[C@H](O[C@@H]2O[C@@H](C)[C@](O)(C=O)[C@H]2O[C@@H]2O[C@@H](CO)[C@H](O)[C@@H](O)[C@@H]2NC)[C@@H](N/C(N)=N\[H])[C@@H]1O  MIC (resazurin; H37RV; 5 days): 1 µg/mL
Fc1cccc(CCOc2cc(-c3ccccn3)nc3ncnn23)c1  MIC (H37RV): > 100 µM
COc1nc2ccc(Br)cc2cc1[C@@H](c1ccccc1)[C@@](O)(CCN(C)C)c1cccc2ccccc12  MIC (H37RV): 0.31 µM
O=c1[nH]c2nc(-c3ccncc3)sc2c(=O)n1O  MIC: > 100 µM
COc1ccc(-c2oc3ccc(O)c(CN4CCCCC4)c3c2C(=O)NCc2cn(Cc3ccccc3)nn2)cc1  MIC (CDC1551): 2 µM
CCc1cc(=O)c2c(OCC(O)CN3CCC(C)CC3)c3ccoc3c(OC)c2o1 (centres unmarked)  MIC (resazurin; H37RV; 21 days): 32 µg/mL
CCOC(=O)c1c(-c2ccc(OC)cc2)oc2ccc(O)c(CN3CCN(Cc4cn(C[C@H]5O[C@H](O[C@H]6O[C@H](CO)[C@@H](O)[C@H](O)[C@H]6O)[C@H](O)[C@@H](O)[C@@H]5O)nn4)CC3)c12  MIC (CDC1551): 5.3 µM
O=c1[nH]c2ncsc2c(=O)n1O  MIC: 27.4 µM
FC(F)(F)Oc1ccc(CCNc2cc(-c3cccs3)nc3nncn23)cc1  MIC (H37RV): 0.33 µM
COc1ccc(-c2oc3ccc(O)c(CN4CCCCC4)c3c2C(=O)NCc2cn(C[C@H]3O[C@H](O[C@H]4O[C@H](CO)[C@@H](O)[C@H](O)[C@H]4O)[C@H](O)[C@@H](O)[C@@H]3O)nn2)cc1  MIC (CDC1551): 0.7 µM
CO[C@H]1/C=C/O[C@@]2(C)Oc3c(C)c(O)c4c(O)c(c(/C=N/N5CCN(C)CC5)c(O)c4c3C2=O)NC(=O)/C(C)=C\C=C\[C@H](C)[C@H](O)[C@@H](C)[C@@H](O)[C@@H](C)[C@H](OC(C)=O)[C@@H]1C  MIC (H37RV): 0.06 µg/mL
CCCc1ccc(CNc2cc(-c3ccccn3)nc3nncn23)cc1  MIC (H37RV; 5 days): > 100 µM
CCc1cc(=O)c2c(O)c3ccoc3c(OC)c2o1  MIC (resazurin; H37RV; 21 days): 512 µg/mL
CCOc1cc(C=NNC(N)=S)ccc1OC(=O)CN1C(=O)CSC1=O  MIC (resazurin; H37RV): 0.63 µM
[H]/N=C(/N)N[C@H]1[C@H](O)[C@@H](O)[C@H](O[C@@H]2O[C@@H](C)[C@](O)(C=O)[C@H]2O[C@@H]2O[C@@H](CO)[C@H](O)[C@@H](O)[C@@H]2NC)[C@@H](N/C(N)=N\[H])[C@@H]1O  MIC (resazurin; 21 days): 64 µg/mL
CCCCCc1ccc(Nc2cc(-c3ccccn3)nc3nncn23)cc1  MIC (H37RV): > 100 µM
COC(=O)C=C1SC(=NN=Cc2ccc(OC(=O)CN3C(=O)CSC3=O)cc2)NC1=O  MIC (resazurin; H37RV): 34.6 µM
O=c1[nH]c2nc(-c3ccccc3)sc2c(=O)n1O  MIC: 12.8 µM
NNC(=O)c1ccncc1  MIC (resazurin; H37RV; 21 days): 0.0625 µg/mL
CCc1nc2[nH]c(=O)n(O)c(=O)c2s1  MIC: 46.4 µM
COc1c(N2C[C@@H]3CCCN[C@@H]3C2)c(F)cc2c(=O)c(C(=O)O)cn(C3CC3)c12  MIC (H37RV): 0.125 µg/mL
CC(C)c1nc2[nH]c(=O)n(O)c(=O)c2s1  MIC: 65.4 µM
CO[C@H]1/C=C/O[C@@]2(C)Oc3c(C)c(O)c4c(O)c(c(/C=N/N5CCN(C)CC5)c(O)c4c3C2=O)NC(=O)/C(C)=C\C=C\[C@H](C)[C@H](O)[C@@H](C)[C@@H](O)[C@@H](C)[C@H](OC(C)=O)[C@@H]1C  MIC (H37RA): 0.01 µM
